Test results from PubChem BioAssay.
Active and inactive are the calls of the source.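 How the source made its calls: active means calcium signal cut by more than 3 SD below the full-agonist control yet still positive, in both repeats and the earlier primary screen; inactive means the rest.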

The compounds below were run against Short transient receptor potential channel 4 (Mus musculus) (UniProt Q9QUQ5) (assay: blockers of DAMGO-evoked TRPC4 calcium flux – cell-based, Fluo4, HEK293 TRPC4beta/mu-opioid, confirmation (AID 2636)). Conditions: at 10 µM; hits give high values.
Sequence of Short transient receptor potential channel 4 (Mus musculus) (Q9QUQ5 whole entry, looked up): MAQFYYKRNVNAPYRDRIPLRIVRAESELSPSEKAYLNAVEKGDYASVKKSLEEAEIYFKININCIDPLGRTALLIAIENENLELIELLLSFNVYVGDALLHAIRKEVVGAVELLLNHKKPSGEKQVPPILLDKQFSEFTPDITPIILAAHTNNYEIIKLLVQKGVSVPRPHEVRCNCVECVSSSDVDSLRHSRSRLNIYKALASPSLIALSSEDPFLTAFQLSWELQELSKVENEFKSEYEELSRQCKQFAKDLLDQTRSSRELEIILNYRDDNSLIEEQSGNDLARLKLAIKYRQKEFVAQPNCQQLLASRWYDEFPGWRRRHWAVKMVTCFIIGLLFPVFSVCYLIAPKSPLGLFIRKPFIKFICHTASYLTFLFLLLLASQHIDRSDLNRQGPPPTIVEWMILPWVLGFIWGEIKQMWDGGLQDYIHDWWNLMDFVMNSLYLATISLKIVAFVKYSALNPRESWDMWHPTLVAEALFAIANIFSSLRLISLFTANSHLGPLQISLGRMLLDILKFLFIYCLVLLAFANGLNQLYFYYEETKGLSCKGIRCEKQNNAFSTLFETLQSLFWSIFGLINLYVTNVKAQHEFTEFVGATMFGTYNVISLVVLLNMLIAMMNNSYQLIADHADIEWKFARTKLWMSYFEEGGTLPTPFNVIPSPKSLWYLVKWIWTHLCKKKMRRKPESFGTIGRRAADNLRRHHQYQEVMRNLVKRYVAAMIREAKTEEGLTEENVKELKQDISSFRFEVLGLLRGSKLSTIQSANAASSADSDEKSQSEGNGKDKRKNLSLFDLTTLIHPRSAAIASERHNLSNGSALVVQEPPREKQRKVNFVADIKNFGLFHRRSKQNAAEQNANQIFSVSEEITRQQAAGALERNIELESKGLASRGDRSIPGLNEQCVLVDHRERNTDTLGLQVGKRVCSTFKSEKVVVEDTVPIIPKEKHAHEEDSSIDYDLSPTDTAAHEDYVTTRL
Outline: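 test system = TRPC4beta/mu-opioid receptor HEK293 cells | compound dosing = one dose, 10 µM final | times = dye 45 min at room temperature, compound 110 s, submaximal DAMGO 110 s | signal = kinetic fluorescence of Fluo4 calcium-sensitive dye, calcium influx | controls = no-compound wells and DAMGO maximal-stimulus wells | replication = duplicate wells for each compound, averaged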
In the case of `Cc1ccsc1C(=O)C1CCCN(Cc2ccccc2O)C1` (stereo not drawn), the inhibition was 84% (active).
For `COc1ccc(C[C@@H]2c3cc(O)c(OC)cc3CCN2C)cc1O`, the outcome was “inactive”.
For `CCC1=Nc2cc(C(=O)N3CCC4(CC3)OCCO4)ccc2Sc2ccc(C)cc21`, the inhibition was 74% (active).
With `Cc1ccc(CN2C3CCCC2CC(NC(=S)NCc2ccccc2)C3)cc1` (stereo not drawn) the inhibition was 88% (active).
With `COc1ccc(Br)cc1CN1CCN(C(=O)Cc2ccccc2)CC1` the inhibition was 89% (active).
For `CC(C)CN(CC(C)C)c1ccc(C=C2C(=O)NC(=S)NC2=O)cc1[N+](=O)[O-]`, the inhibition was 98% (active).
`CCOC(=O)C1(CCc2ccccc2)CCN(Cc2cccc3c2OCO3)CC1` was tested, and the inhibition was 102% (active).
In the case of `COc1ccc(CN2CCCC(C(=O)c3sccc3C)C2)cc1O` (stereo not drawn), the inhibition was 90% (active).
In the case of `CCN1CCN(Cc2cc(Br)ccc2O)CC1`, the outcome was “inactive”.
For `CCN(CC)c1ccc([N+](=O)[O-])c2cccnc12`, the inhibition was 93% (active).
In the case of `CN(CCOc1ccc(C=C2C(=O)NC(=O)NC2=O)cc1)c1ccccn1`, the inhibition was 61% (active).
For `CCN(CC)CC(=O)Nc1ccc(Cl)cc1C(=O)c1ccccc1`, the inhibition was 89% (active).
With `COc1cccc(O)c1CN1CCCC(C(=O)c2sccc2C)C1` (stereo not drawn) the inhibition was 94% (active).
In the case of `CCC1=Nc2cc(C(=O)N3CCC4(CC3)OCCO4)ccc2Sc2ccc(Br)cc21`, the outcome was “inactive”.
With `COc1ccc2[nH]cc(CCN(C)C)c2c1` the outcome was “inactive”.
For `CC(=O)OC1(c2ccccc2)CCN(C2CCCCC2)CC1C` (stereo not drawn), the inhibition was 91% (active).
With `CCOC(=O)C1(c2ccccc2)CCN(CC(=O)Nc2ccc(C)cc2)CC1` the inhibition was 80% (active).
`COc1ccc(O)c(CN2CCCC(C(=O)c3sccc3C)C2)c1` (stereo not drawn) was tested, and the inhibition was 92% (active).
`Clc1ccc(OCC#CCN2CCCC2)cc1` was tested, and the outcome was “inactive”.
For `O=C(c1cccc(C(F)(F)F)c1)C1CCCN(Cc2ccccc2O)C1` (stereo not drawn), the inhibition was 87% (active).
`CCOC(=O)C1(CCc2ccccc2)CCN(Cc2ccco2)CC1` was tested, and the inhibition was 94% (active).
For `Nc1ccccc1-[n+]1c(-c2ccccc2)cc(-c2ccccc2)cc1-c1ccccc1`, the outcome was “inactive”.
With `CCc1nccc2c1[nH]c1ccccc12` the inhibition was 93% (active).
`CCOC(=O)C(O)(c1ccc(NC(=S)NC(=O)c2ccc(Cl)cc2Cl)c(C)c1)C(F)(F)F` (stereo not drawn) was tested, and the outcome was “inactive”.
For `COc1ccc(OC)c(N2Cc3ccccc3C2=N)c1`, the inhibition was 96% (active).
For `CCOc1c(Cl)cc(CNC(C)C(O)c2ccccc2)cc1OC` (stereo not drawn), the inhibition was 99% (active).
In the case of `Cc1cccc(N2CCc3c2nc2ccccc2c3N)c1`, the inhibition was 67% (active).
For `COc1ccc(C)cc1NC1=NC(C)(C)CS1`, the inhibition was 89% (active).
In the case of `N=c1n(CCO)c2ccccc2n1Cc1ccccc1`, the inhibition was 86% (active).
In the case of `CCc1ccc(OCCCN=C(C)c2c(O)n(C)c(=O)n(C)c2=O)cc1`, the outcome was “inactive”.
For `O=C(CN1CCCC1)Nc1ccc(Cl)cc1C(=O)c1ccccc1`, the inhibition was 90% (active).
In the case of `O=C(c1ccc(Cl)cc1)C1CCCN(C2CCSCC2)C1` (stereo not drawn), the inhibition was 86% (active).
In the case of `Cc1ccc(C2CN(C)CC2C(=O)c2ccc(F)cc2)cc1` (stereo not drawn), the inhibition was 87% (active).
For `O=C(Cc1ccccc1)N1CCN(Cc2cccc(Br)c2)CC1`, the inhibition was 81% (active).
In the case of `Cc1cccc(N=Cc2c(O)n(-c3ccccc3C)c(=O)[nH]c2=O)c1`, the outcome was “inactive”.
In the case of `CC(Cc1ccccc1Sc1ccccc1O)N(C)C` (stereo not drawn), the inhibition was 99% (active).
`COc1ccc(OC)c(CN2CCCC(C(=O)c3sccc3C)C2)c1` (stereo not drawn) was tested, and the inhibition was 97% (active).
`CCCCc1ncc(CN2CCCC(C(=O)c3ccc(SC)cc3)C2)[nH]1` (stereo not drawn) was tested, and the inhibition was 90% (active).
